Measured values from different studies.
Each line is one published result; the experiments were not run side by side.
Target: Serine/threonine-protein kinase Chk2 (CHEK2, Homo sapiens, UniProt O96017)

SMILES | assay | conditions | remaining binding
COc1ccnn2ncc(-c3ccnc(N(C)C)n3)c12 | binding | 1 µM | 87%
N#Cc1ccc(Nc2ccc3[nH]c(=O)[nH]c3c2)c(Cl)c1 | cell-free assay, competition with immobilised ligand | 1 µM | 100%
Nc1ncc2c(n1)-c1c([nH]c3ccc(C#CC4CC4)cc13)CCCC2 | binding, competition with immobilised ligand | 1 µM | 86%
O=C(NCc1ncc(C(F)(F)F)cc1Cl)c1ccc2c(c1)C1(CCS(=O)(=O)CC1)[C@H](C1CC1)N2S(=O)(=O)c1ccc(F)cc1 | cell-free assay, competition with immobilised ligand | 1 µM | 100%
FC(F)(F)Oc1cccc(-c2cnc3ccc(-c4ccncc4)nn23)c1 | cell-free assay, competition with immobilised ligand | 5 µM | 74%
CC(=O)c1c(NS(C)(=O)=O)c2cc(-c3ccc(Cl)cc3)c(-c3ccc(Cl)cc3Cl)nc2n(C)c1=O | cell-free assay, competition with immobilised ligand | 1 µM | 100%
COc1cnc(Nc2cccc(S(N)(=O)=O)c2)nc1N1CCN(c2ccccc2)CC1 | binding, competition with immobilised ligand | 1 µM | 96%
O=C(NCCCN1CCOCC1)c1ccc(Nc2ncc(Cl)c(-c3ccc(Cl)s3)n2)cc1 | binding, competition with immobilised ligand | 1 µM | 82%
N[C@H]1CCN(c2nccc(-c3cnn4ncccc34)n2)C1 | binding | 1 µM | 98%
Cn1nc(C(=O)NCc2ccc(C(=O)O)cc2)cc1-c1ccc2[nH]ccc2c1 | cell-free assay, competition with immobilised ligand | 0.1 µM | 100%
C[C@@H]1CCN(c2nccc(-c3cnn4ncccc34)n2)C1 | binding | 1 µM | 71%
O=C(Nc1c[nH]nc1C(=O)NC1CCNCC1)c1cc(F)cc(F)c1 | binding, competition with immobilised ligand | 1 µM | 100%
C[C@@H](c1ccc(-n2cnc3c(N)ncnc32)cc1)N1CCc2nn(C)c(Cc3ccccc3)c2C1=O | binding, competition with immobilised ligand | 0.1 µM | 100%
CO[C@@H](C)c1c(Nc2ccc([C@@H](N(C)C(=O)C3CCS(=O)(=O)CC3)C(F)(F)F)cc2)cnc2cc(Cl)nn12 | cell-free assay, competition with immobilised ligand | 1 µM | 100%
CNC(=O)[C@@H]1CC[C@@H](n2c(-c3ccc4cnccc4c3)nc3ccc(C(=O)NCc4cccc(C(N)=O)c4)cc32)C1 | binding, competition with immobilised ligand | 1 µM | 100%
Cc1cnn2ncc(-c3ccnc(N(C)C)n3)c2c1 | binding | 1 µM | 84%
Cc1cc(-n2nc(Cc3cc(F)cc(C(F)(F)F)c3)nc2C)ccc1C(N)=O | cell-free assay, competition with immobilised ligand | 1 µM | 100%
CN(C)c1ncc(F)c(-c2cnn3ncccc23)n1 | binding | 1 µM | 100%
O=C(NCCCN1CCOCC1)c1ccc(Nc2nccc(-c3cc4ccccc4s3)n2)cc1 | binding, competition with immobilised ligand | 1 µM | 79%
C[C@@]1(Cc2ccc(C#N)cc2)C(=O)N(c2cc(Cl)cc(Cl)c2)c2ncc(C(=O)NC3(c4nc(C5CCC5)no4)CC3)n21 | cell-free assay, competition with immobilised ligand | 1 µM | 100%
CN(C)c1nccc(-c2cnc3ncccn23)n1 | binding | 1 µM | 79%
NC(=O)c1nc(Nc2ccccc2)sc1NC(=O)C1CCCCC1 | cell-free assay, competition with immobilised ligand | 10 µM | 2.7%
CN(c1nccc(-c2cnn3ncccc23)n1)C1CC1 | binding | 1 µM | 100%
O=C(c1ccc(Nc2ncc(Cl)c(-c3ccc(Cl)s3)n2)cc1)N1CCC(N2CCCC2)CC1 | binding, competition with immobilised ligand | 1 µM | 87%
